This passage reports IC50 results from ChEMBL document CHEMBL1147441, “A new series of potent oxindole inhibitors of CDK2” (Bioorg Med Chem Lett, 2004).

For experiment [1], the target named is Cyclin-dependent kinase 2/cyclin E (Homo sapiens, UniProt P24941). In words: In vitro inhibition of recombinant Cyclin Dependent Kinase-2/Cyclin E. Type of experiment: protein-complex assay.
Experiment [2] concerns SW480. In words: In vitro inhibition of SW480 (human colon cancer) cell proliferation. Type of experiment: functional, cell-based. An outline of the steps:
(§1)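 MTT-based proliferation assay run on tumour cells. IC50 values were taken from a single experiment.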

Experiment [3] has as its system MDA-MB-435. In words: In vitro inhibition of MDA MB 435 (human breast cancer) cell proliferation. In kind it is functional, cell-based. An outline of the steps: as §1

By IC50 is commonly meant the concentration that gives 50% inhibition.

The structures appear in SMILES notation. Where only a bound is given, the exact number is not on record here.

As for `COc1cc[nH]c1/C=C1\C(=O)Nc2ccc(F)c(C#C[C@@H](C)O)c21`, the values for the IC50 in experiment [1], in experiment [2] and in experiment [3] were 21 nM, 130 nM and 110 nM, respectively.
The corresponding values for `COc1cc[nH]c1/C=C1\C(=O)Nc2ccc(F)c(C#C[C@@H]3C[C@@H](O)CN3)c21` are 4 nM, 44 nM and 63 nM.
With `CN[C@@H](C#Cc1c(F)ccc2c1/C(=C/c1[nH]ccc1OC)C(=O)N2)CO`, the IC50 was 4 nM in experiment [1], 80 nM in experiment [2] and 300 nM in experiment [3].
Turning to `COc1cc[nH]c1/C=C1\C(=O)Nc2ccc(F)c(C#C[C@@H](NS(C)(=O)=O)[C@@H](C)O)c21`, the IC50 in experiment [1] amounted to 45 nM; in experiment [2] it was 1180 nM; in experiment [3] it was 2620 nM.
On the same counts, the results for `CN[C@H](C#Cc1c(F)ccc2c1/C(=C/c1[nH]ccc1OC)C(=O)N2)[C@@H](C)O` are 7 nM, 140 nM and 358 nM.
In the case of `COc1cc[nH]c1/C=C1\C(=O)Nc2ccc(F)c(C#C[C@@H](N)CO)c21`, the 50% inhibitory concentration (IC50) in experiment [1] turned out to be 5 nM; in experiment [2] it was 205 nM; in experiment [3], 300 nM.
Turning to `COc1cc[nH]c1/C=C1\C(=O)Nc2ccc(F)c(I)c21`, the IC50 in experiment [1] was 1000 nM; in experiment [3], greater than 30000 nM.
As to `COc1cc[nH]c1/C=C1\C(=O)Nc2ccc(F)c(C#CC(O)CN)c21` (stereo not given), the results for the IC50 in experiment [1], in experiment [2] and in experiment [3] were 4 nM, 110 nM and 130 nM, respectively.
The corresponding values for `CCN[C@H](C#Cc1c(F)ccc2c1/C(=C/c1[nH]ccc1OC)C(=O)N2)CO` are 21 nM, 566 nM and 1160 nM.
On the same counts, the results for `CCN[C@H](C#Cc1c(F)ccc2c1/C(=C/c1[nH]ccc1OC)C(=O)N2)[C@@H](C)O` are 18 nM, 549 nM and 1070 nM.
In the case of `COc1cc[nH]c1/C=C1\C(=O)Nc2ccc(F)c(C#C[C@@H]3C[C@H](O)CN3)c21`, the IC50 was determined as 5 nM in experiment [1], 90 nM in experiment [2] and 110 nM in experiment [3].
For the compound `COc1cc[nH]c1/C=C1\C(=O)Nc2ccc(F)c(C#C[C@@H](O)[C@@H](N)[C@@H](C)O)c21`, the IC50 in experiment [2] was 140 nM; in experiment [3] it was 400 nM.
Regarding `COc1cc[nH]c1/C=C1\C(=O)Nc2ccc(F)c(C#C[C@H](C)O)c21`, the IC50 came to 26 nM in experiment [1], 400 nM in experiment [2] and 190 nM in experiment [3].
The corresponding values for `CNCC#Cc1c(F)ccc2c1/C(=C/c1[nH]ccc1OC)C(=O)N2` are 4 nM, 150 nM and 490 nM.
Consider `COc1cc[nH]c1/C=C1\C(=O)Nc2ccc(F)c(C#C[C@@H]3CCCN3)c21`, for which the IC50 was determined as 2 nM in experiment [1], 40 nM in experiment [2] and 31 nM in experiment [3].
`COc1cc[nH]c1/C=C1\C(=O)Nc2ccc(F)c(C#C[C@@H](N)[C@@H](C)O)c21`: the IC50 in experiment [1] turned out to be 9 nM; in experiment [2] it was 210 nM; in experiment [3], 300 nM.
The corresponding values for `COc1cc[nH]c1/C=C1\C(=O)Nc2ccc(F)c(C#C[C@H](CO)NCCO)c21` are 95 nM, 967 nM and 1270 nM.
With `COc1cc[nH]c1/C=C1/C(=O)Nc2ccc(F)cc21`, the IC50 in experiment [1] is 847 nM; in experiment [3] it was greater than 30000 nM.
Turning to `COc1cc[nH]c1/C=C1\C(=O)Nc2ccc(F)c(C#CC3(O)CCOCC3)c21`, the results for the IC50 in experiment [1], in experiment [2] and in experiment [3] were 4 nM, 290 nM and 600 nM, respectively.
Consider `CN[C@H](C#Cc1c(F)ccc2c1/C(=C/c1[nH]ccc1OC)C(=O)N2)CO`, for which the IC50 in experiment [1] is 8 nM; in experiment [2], 100 nM; in experiment [3], 349 nM.
`COc1cc[nH]c1/C=C1\C(=O)Nc2ccc(F)c(C#C[C@H](N)CO)c21`: the IC50 in experiment [1] came to 3 nM; in experiment [2], 270 nM; in experiment [3], 320 nM.
